Screening results: PubChem, several laboratories
A selection: hits, their analogues and other compounds. The true share with any hit is near 1.7%.
Scp1 inh: Scp-1 (human) phosphatase inhibition. Q9GZU7. Recombinant Scp1, phosphopeptide, malachite green phosphate absorbance. inhibition, % at 20 µM. hit rate 0.88% among 340,000. AID 493091;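 active = inhibition above about 50% at 20 µM, limit read from the data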;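 also: plate controls were DMSO wells with enzyme for no effect and wells lacking enzyme for full effect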
Target sequence (Q9GZU7 76-261 limits assumed): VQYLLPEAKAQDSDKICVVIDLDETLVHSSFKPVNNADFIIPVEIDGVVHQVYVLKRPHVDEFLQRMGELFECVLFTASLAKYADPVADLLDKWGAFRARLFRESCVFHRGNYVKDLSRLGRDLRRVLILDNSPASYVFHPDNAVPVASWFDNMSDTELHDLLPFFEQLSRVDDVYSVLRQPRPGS
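System: truncated SCP-1 phosphatase (76-261aa); medium: Tris acetate buffer pH 5.5 with MgCl2 and Tween-20; incubation: 45 min room-temperature reaction, 5 min colour, 30 min stabiliser; compound: single 20 µM dose, 1% DMSO; reagent: Phosphorylated 17-residue peptide substrate; read-out: % inhibition at 20 µM; technique: colorimetric free-phosphate detection, absorbance 630 nm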
DNMT1 block: DNMT1 (human) enzyme inhibition; P26358; DNMT1 molecular beacon, Hinp1I cleavage, fluorescence; inhibition (reported as % activation of signal), % at 10 µM; hit rate 0.83% among 360,000; in the data active = inhibition above about 50%
STEP inh: inhibitors of human striatal-enriched phosphatase STEP | P54829 | recombinant STEP, OMFP fluorogenic substrate, fluorescence | inhibition, % at 20 µM | hit rate 0.25% among 360,000 | AID 588621;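 active = inhibition at 20 µM, scaled per plate between control wells, above about 37%, limit read from the data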;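 also: 0% = DMSO with enzyme and substrate and 100% = substrate only without enzyme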
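Assay system: isolated STEP enzyme / Timing: 20 min at room temperature, dark / Doses: 20 µM, 1% DMSO / Technique: fluorescence intensity, excitation 480 nm, emission 540 nm / Reagent: fluorogenic phosphatase substrate OMFP at 25 µM final / Measure: percent inhibition scaled to no-enzyme and uninhibited-enzyme controls, plate-pattern corrected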
SUMO1-SIM PPI: SUMO1-SIM interaction modulation. hit rate 0.33% among 360,000. P63165. AID 602429. SUMO1 binding to a labelled peptide, TR-FRET, 1 h. inhibition, % at 20 µM; in the data active = inhibition above about 37%
Casp6 inh: caspase-6 (human) enzyme inhibition | P55212 | purified caspase-6, Z-VEID-R110 cleavage fluorescence | inhibition, % at 12.5 µM | hit rate 0.53% among 350,000 | AID 686996;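 active = mean inhibition across replicates at least about 35%, with every replicate also reaching that limit, limit read from the data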;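 also: 0% = median of neutral control wells and 100% = no fluorescence left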
Target sequence (P55212 24-179 limits assumed): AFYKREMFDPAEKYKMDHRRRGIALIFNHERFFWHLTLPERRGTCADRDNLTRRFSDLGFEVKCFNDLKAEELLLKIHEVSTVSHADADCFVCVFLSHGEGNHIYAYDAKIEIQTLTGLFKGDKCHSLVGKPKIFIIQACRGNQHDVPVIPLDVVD
Target sequence (P55212 194-293 limits assumed): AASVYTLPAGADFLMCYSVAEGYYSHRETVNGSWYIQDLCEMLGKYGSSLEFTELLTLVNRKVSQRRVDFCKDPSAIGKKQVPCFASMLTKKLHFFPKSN
LMPTP inh: blocks human LMPTP phosphatase; inhibition, % at 20 µM; recombinant LMPTP-A, OMFP fluorogenic substrate, fluorescence intensity; AID 651560; hit rate 0.22% among 360,000;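 active = compounds that cut the enzyme signal by at least half of the control window in the single-dose screen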;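 also: plate controls were DMSO wells with enzyme plus substrate for no effect and substrate without enzyme for full effect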
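Test system – LMPTP-A enzyme · Amount – LMPTP-A at 0.625 nM final in the reaction · Buffer or medium – Bis-Tris pH 6.0, DTT, detergent · Reagent – OMFP 400 µM · Doses – single 20 µM dose · Schedule – reaction 50 min, room temperature, dark · Detection – fluorescence intensity of OMFP turnover product · Evaluation – percent inhibition versus substrate-only and uninhibited controls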
DNMT1 inh conf: confirmation of human DNMT1 inhibitors | shares compounds with DNMT1 block | DNMT1 molecular beacon HinP1I cleavage, fluorescence | inhibition, % at 10 µM | hit rate 8% among 2,300 | AID 602385;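 active = average inhibition of at least 30% in the single-concentration confirmation test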
DNMT1 interf: shows spectral interference in the DNMT1 beacon assay | hit rate 1% among 2,300 | activation (fluorescence interference), % at 10 µM | AID 602387 | DNMT1 molecular beacon spectral interference counterscreen, fluorescence 485/520 | shares compounds with DNMT1 block;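 active = activation of at least 30% at 10 µM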;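 also: DNMT1 catalytic domain with a HinP1I cleavage step and a FAM/dabcyl DNA beacon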
* = called active by the depositor; . = no result given.

SMILES	Scp1 inh	DNMT1 block	STEP inh	SUMO1-SIM PPI	Casp6 inh	LMPTP inh	DNMT1 inh conf	DNMT1 interf
COc1ccc(S(=O)(=O)Nc2ccc3c(c2)CC(=O)N([C@@H](C)CO)C[C@H](C)[C@@H](CN(C)S(=O)(=O)c2ccc(Cl)cc2)O3)cc1	.	.	.	.	0	.	.	.
Cc1cc2c(c(=O)n1Cc1cccnc1)C(Cc1ccccc1)C(C#N)=C(N)O2 (stereo not given)	1	56*	2	-6	.	2	-1	3
CC(C)CCn1c(N)c(S(=O)(=O)c2cccs2)c2nc3ccccc3nc21	3	-27	2	6	8	4	.	.
Cc1cc(N2CCN(C(C(=O)NC3CCCC3)C(C)C)CC2)c2ccccc2n1 (stereo not given)	.	.	.	-9	-8	14	.	.
N#CC1=C(N)Oc2ccc3ccc(O)cc3c2C1c1cccnc1 (stereo not given)	-1	0	0	11	8	2	.	.
O=C(COc1cc(O)c2c(=O)cc(-c3ccccc3)oc2c1)c1ccc(F)cc1	9	54*	5	-6	3	1	2	-7
Cn1c(=O)c2cc(S(=O)(=O)NC(C(=O)Nc3cccc(F)c3)c3ccccc3)ccc2n(C)c1=O (stereo not given)	-7	83*	-8	4	-3	0	1	4
O=C(O)C1CC(C(=O)O)SS1 (stereo not given)	2	1	-1	-2	13	0	.	.
COc1ccc(NC(=O)CCN2CCC(C)CC2)cc1	5	1	1	-2	.	-1	.	.
Cc1ccc(CN(c2ccc(C(=O)NCC3CCCO3)cc2)S(C)(=O)=O)cc1 (stereo not given)	-1	-2	-2	2	2	1	.	.
COc1cc(-c2nc(C(F)(F)F)c(OC)o2)cc(OC)c1OC	7	1	-1	1	0	0	.	.
CSc1nnc(-c2ccco2)c(-c2ccco2)n1	47	95*	3	22	48*	5	2	4
COc1ccc(NC(=O)Nc2cccc3ccccc23)c(OC)c1	-5	6	-1	4	0	1	.	.
O=C(NCCN1C(=O)S/C(=C\c2ccc(OC(F)F)cc2)C1=O)[C@@H]1CCCN1C(=O)c1cccs1	-9	1	-1	-22	2	-1	.	.
C/C(=N\S(=O)(=O)c1ccc(C)cc1)N1CCCCC1	-2	5	-3	0	8	0	.	.
CCC1=NN2C(=N)/C(=C\c3ccc(SCc4ccco4)o3)C(=O)N=C2S1	44	108*	17	54*	.	42	6	3
COc1ccc2nc(C)cc(SCC(=O)Nc3c(C)cc(C)cc3C)c2c1	-4	55*	2	-3	.	25	4	-1
CCc1nc2ccc(C(=O)NCCc3ccc(OC)c(OC)c3)cc2nc1CC	-7	-2	1	-10	-1	0	.	.
CCOC(=O)N1CCN(C(=O)Nc2ccc3nc(-c4ccccn4)c(-c4ccccn4)nc3c2)CC1	-2	0	-15	-17	.	-2	.	.
CCCCc1c(C)nc2ccc(OC)cc2c1SCCC(=O)O	17	66*	0	7	19	2	5	3
O=C(O)CCN1C(=O)/C(=C\c2cccc(OCc3ccccc3)c2)SC1=S	25	1	5	14	1	2	.	.
CCOC(=O)c1c(C)[nH]c(C(=O)OCC(=O)N2CCc3ccccc32)c1C	-5	62*	-2	1	.	0	4	0
CCn1c(CC(=O)Nc2ccccc2F)nnc1SCC(=O)N1CCN(c2ccccc2)CC1	-6	77*	0	-2	.	-1	1	1
CCOc1cc(/C=N/N=C2/NC(=O)C(CC(=O)O)S2)ccc1OS(=O)(=O)c1ccc(C)cc1 (stereo not given)	-3	-3	4	2	5	0	.	.
CCCSC1=N/C(=C\C=C\c2ccco2)C(=O)S1	69*	106*	17	32	.	56*	9	3
COc1ccc(OC)c(-c2csc(NC(=O)Cc3ccc(F)cc3)n2)c1	-1	-4	1	0	0	3	.	.
